PubChem BioAssay
Inconclusive results are not listed. Activity calls are given as the source filed them.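 How the source made its calls, unless noted: active means RAM network inhibition above 8.4% in each of two replicates, 3 SD over the compound average; inconclusive means above 8.4% inhibition in only one replicate; inactive means 8.4% inhibition or less in each replicate.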

Key:
[1] = S. cerevisiae growth inhibition in permissive medium (OD615), pilot counter-assay for S. cerevisiae lifespan shortening project, permissive growth control (AID 705;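 active means growth inhibition above 25% in both replicates, a cutoff set 3 SD above the mean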); conditions: OD615, 24 h, at 10 µM, stronger effect = higher value
Procedure, shortened: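 System – S. cerevisiae with engineered DeaD lifespan system · Buffer or medium – SC raffinose/galactose permissive medium · Schedule – cells pre-grown 4 h, then 24 h compound exposure, 30 °C humidified · Technique – culture turbidity as optical density at 615 nm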

[2] = S. cerevisiae growth inhibition in restrictive medium, OD615, pilot screen, restrictive growth control, yeast lifespan reduction project (AID 706;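 active means growth inhibition above a set limit, 3 SD over mean compound inhibition, in both replicates, cut at about 43% in these data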;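 further: modified DeaD lifespan yeast strain shifted to restrictive glucose medium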); conditions: OD615, 48 h, at 10 µM, stronger effect = higher value
Procedure, shortened: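 Material: engineered S. cerevisiae DeaD strain / Medium: glucose-based CSMM-D restrictive medium / Compound: single dose of 10 µM compound final, 0.25% DMSO / Timing: 4 h pre-incubation, 48 h exposure at 30 °C / Technique: OD615 absorbance reading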

[3] = doxorubicin toxicity protection in MRP-1 cells – H69AR cells, CellTiter-Glo, duplicate, MRP-1 activator project, pilot screen (AID 807;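 active means viability increase at or above a cutoff of the median across tested compounds plus 3 SD, cut at about 8.5% in these data, passing the limit was not always enough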;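 further: compound pretreatment 18-22 h then 72 h combined with doxorubicin; 0% = doxorubicin alone and 100% = vehicle without doxorubicin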); conditions: H69AR viability with doxorubicin, CellTiter-Glo luminescence; at 10 µM; stronger effect = higher value
[4] = viability of HCT116 without oncogenic beta-catenin – human colon tumor cells, pilot screen (AID 823;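 active means cell viability at or below a set limit in both duplicate runs, the limit being the all-compound median minus 4 SD, cut at about 23% in these data, passing the limit was not always enough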;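 further: 0% = wells killed by 20 µM Hyamine and 100% = untreated DMSO cell wells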); conditions: HCT116 beta-catenin knockout viability, CellTiter-Glo, 60 h; at 10 µM; stronger effect = lower value
[5] = viability of PTEN-null HCT116 cells – cell-based, HCT116 clonal line, CellTiter-Glo, pilot screen (AID 824;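 active means viability at or below 27.92% in each of two runs, the all-compound median minus 4 SD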;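 further: 0% = 20 µM Hyamine control and 100% = vehicle cell control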); conditions: HCT116 PTEN-deleted viability, 60 h, at 10 µM, stronger effect = lower value
[6] = RAM pathway blockade in budding yeast – dse1pr::URA3 reporter, 5-FOA selection, pilot screen (AID 869;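 active means inhibition over a set limit, the all-compound mean plus 3 SD, in both replicate runs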;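 further: 0% = DMSO wells with no growth and 100% = 10 µM 1-NA-PP1 with full growth; RAM network block rescues cells from 5-FOA so hits raise OD615 growth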); conditions: S. cerevisiae dse1pr::URA3 5-FOA growth, OD615, 2 d, at 10 µM, stronger effect = higher value
[7] = RAM signaling pathway blockade in yeast – S. cerevisiae, Pdr1DBD-CYC8 efflux-inhibited sensitized strain, primary screen (AID 1298);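 further: 0% = DMSO untreated cells without growth and 100% = 10 µM 1-NA-PP1 full growth; higher means more yeast growth rescued from 5-FOA killing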; conditions: S. cerevisiae cbk1-as DSE1-URA3 strain, 5-FOA growth OD615, 2 d; at 50 µM; stronger effect = higher value

Structure (SMILES) | growth inhibition [1] | growth inhibition [2] | viability increase [3] | viability [4] | viability [5] | inhibition [6] | RAM network inhibition [7]
CCOC(=O)c1c(C)n(Cc2ccccc2)c2ccc(OCC(O)Cn3nc(C)nc3C)cc12 (centres undefined) | -0.525% (inactive) | 19.9% (inactive) | -0.16% (inactive) | 82.7% (inactive) | 88.3% (inactive) | -0.42% (inactive) | 0.63% (inactive)
CCCCCn1c(=O)c(C(=O)Nc2ccncc2)c(O)c2ccccc21 | 92.1% (active) | 100% (active) | -8.28% (inactive) | 13.2% (active) | 9.96% (active) | -0.43% [strain carries analog-sensitive mutant Cbk1 kinase] (inactive) | -1.36% (inactive)
COc1ccc(C2C(C(=O)N3CCC4(CC3)OCCO4)c3cc(OC)c(OC)cc3C(=O)N2C)cc1 (centres undefined) | -15.2% (inactive) | -29% (inactive) | -2.58% (inactive) | 98% (inactive) | 99.4% (inactive) | 1.61% (inactive) | 0.93% (inactive)
CCOC(=O)c1c(C)c(P(=S)(N2CCOCC2)N2CCOCC2)n(C)c1C | -22.4% (inactive) | -3.18% (inactive) | -3.92% (inactive) | 89.1% (inactive) | 87.1% (inactive) | 2.06% (inactive) | 2.36% (inactive)
Cn1cc(C(=O)c2ccccc2)c2ccccc21 | -1.98% (inactive) | 0.835% (inactive) | -1.92% (inactive) | 80.8% (inactive) | 87.1% (inactive) | 0.46% (inactive) | -3.38% (inactive)
Cc1ccnc(-n2c(C)nc3ccccc3c2=O)c1 | -1.76% (inactive) | -3.79% (inactive) | -2.48% (inactive) | 90.8% (inactive) | 90.7% (inactive) | 0.27% (inactive) | -0.81% (inactive)
COc1ccc(CC2C(=O)NC(=O)N(c3ccccc3)C2=O)c(OC)c1 (centres undefined) | -13.5% (inactive) | 0.545% (inactive) | -1.2% (inactive) | 89.6% (inactive) | 96.9% (inactive) | -0.495% (inactive) | 0.67% (inactive)
CC(C)NS(=O)(=O)c1ccc(OCC(=O)N2CCN(C)CC2)cc1 | -11.8% (inactive) | -2.15% (inactive) | -0.3% (inactive) | 96.3% (inactive) | 102% (inactive) | 1.13% (inactive) | 3.6% (inactive)
C=C(C)c1cccc(C(C)(C)NC(=O)NC2CN3CCC2CC3)c1 (centres undefined) | -5.2% (inactive) | 2.09% (inactive) | -1.24% (inactive) | 94.4% (inactive) | 93.9% (inactive) | -0.575% (inactive) | 0.82% (inactive)
Nc1ccccc1C(=O)c1ccccc1 | -0.69% (inactive) | -1.46% (inactive) | -1.42% (inactive) | 90.9% (inactive) | 88.7% (inactive) | 0.55% (inactive) | 2.5% (inactive)
O=c1cccc2n1CC1CC2CN(C(c2ccccc2)c2sc3ncnn3c2O)C1 (centres undefined) | 4.58% (inactive) | 3.32% (inactive) | -1.49% (inactive) | 93.8% (inactive) | 96.8% (inactive) | 1.01% (inactive) | 1.32% (inactive)
OC12CCCCC1C(c1ccccc1)NCC2 (centres undefined) | -3.8% (inactive) | -17.1% (inactive) | -2.28% (inactive) | 102% (inactive) | 102% (inactive) | 3.24% (inactive) | 3.17% (inactive)
O=C(O)C1CN2CCC1CC2 (centres undefined) | -6.59% (inactive) | 5.84% (inactive) | -0.31% (inactive) | 96.2% (inactive) | 93.3% (inactive) | 0.99% (inactive) | -0.77% (inactive)
CCOC(=O)c1c(C)n(Cc2ccco2)c2ccc(OC)cc12 | 3.7% (inactive) | 0.26% (inactive) | -4.85% (inactive) | 84.4% (inactive) | 85.8% (inactive) | 0.59% (inactive) | 3.6% (inactive)
CCCCP(=O)(O)c1ccccc1 | -5.46% (inactive) | -11.7% (inactive) | -0.51% (inactive) | 101% (inactive) | 95.4% (inactive) | 1.03% (inactive) | 3.03% (inactive)
COc1ccccc1N=Cc1c(O)n(C)c(=O)n(C)c1=O | -6.69% (inactive) | 1.98% (inactive) | 0.23% (inactive) | 87.1% (inactive) | 99.6% (inactive) | -0.295% (inactive) | 2.71% (inactive)
COC(=O)c1ccc(CN2CCN(Cc3ccccc3)CC2)cc1 | -18.9% (inactive) | -15.9% (inactive) | -1.15% (inactive) | 94.5% (inactive) | 90.8% (inactive) | 1.31% (inactive) | 1.37% (inactive)
OC12Oc3ccccc3C=C1N1CCC2CC1 (centres undefined) | 1.47% (inactive) | -1.35% (inactive) | 0.26% (inactive) | 99.1% (inactive) | 96.8% (inactive) | 1.48% (inactive) | 0.26% (inactive)
CC(=O)c1cccc(NC2=NCC(C)S2)c1 (centres undefined) | -9.46% (inactive) | -13.1% (inactive) | -0.51% (inactive) | 106% (inactive) | 93.9% (inactive) | 2.77% (inactive) | 2.41% (inactive)

Structure (SMILES) | growth inhibition [1] | growth inhibition [2] | viability increase [3] | viability [4] | viability [5] | inhibition [6] | RAM network inhibition [7]
CCOC(=O)C1CCN(/C=C2/C(=O)NC(=O)N(c3ccc(OCC)cc3)C2=O)CC1 | -11.5% (inactive) | -20.2% (inactive) | 1.62% (inactive) | 98% (inactive) | 97.5% (inactive) | 1.87% (inactive) | 1.16% (inactive)
Cc1cc(OCC(=O)OC(C)(C)C)c2c3c(c(=O)oc2c1)CCC3 | -8.29% (inactive) | -17% (inactive) | -2.71% (inactive) | 88.2% (inactive) | 85.6% (inactive) | 2.17% (inactive) | 5.46% (inactive)
COc1ccc(CN2CC3CC(C2)c2cccc(=O)n2C3)cc1OC (centres undefined) | -11.4% (inactive) | -6.36% (inactive) | -1.47% (inactive) | 93.2% (inactive) | 93.7% (inactive) | 2.04% (inactive) | 1.09% (inactive)
O=C1OCCN1P(=O)(c1ccccc1)c1ccccc1 | -6.19% (inactive) | 2.02% (inactive) | -0.69% (inactive) | 98.4% (inactive) | 98% (inactive) | 0.445% (inactive) | -1.04% (inactive)
O=C(CN1CC(c2ccccc2)CC1=O)Nc1ccc(F)cc1 (centres undefined) | -15.6% (inactive) | -4.88% (inactive) | -3.89% (inactive) | 101% (inactive) | 99.2% (inactive) | -0.44% (inactive) | 0.85% (inactive)
O=c1cccc2n1CC1CC2CN(c2ncnc3c2cnn3-c2ccccc2)C1 (centres undefined) | -14.6% (inactive) | -18.5% (inactive) | -1.4% (inactive) | 101% (inactive) | 101% (inactive) | 1.7% (inactive) | 1.58% (inactive)
c1cncc(C2CCCCN2Cc2ccc3c(c2)OCO3)c1 (centres undefined) | -6.18% (inactive) | -13% (inactive) | -0.84% (inactive) | 95.2% (inactive) | 94.3% (inactive) | 2.12% (inactive) | 4.3% (inactive)
Cc1ccc2c(c1)C1CN(C)CCC1N2C(=O)c1ccco1 (centres undefined) | -2.01% (inactive) | -12.5% (inactive) | -3.67% (inactive) | 85.4% (inactive) | 91.9% (inactive) | 1.32% (inactive) | 2.85% (inactive)
COc1cc2c(cc1OC)-c1c(OC)c(OC)cc3c1C(C2)N(C)CC3 (centres undefined) | -13.1% (inactive) | 1.99% (inactive) | -3.02% (inactive) | 73.6% (inactive) | 61.6% (inactive) | -0.365% (inactive) | 6.23% (inactive)
CC12CNCC(C)(CNC1)C2O (centres undefined) | 7.96% (inactive) | -2.77% (inactive) | -0.15% (inactive) | 97.5% (inactive) | 99.8% (inactive) | 1.12% (inactive) | 2.1% (inactive)
C=Cn1ccnc1P(=S)(c1c(C)nn(-c2ccccc2)c1C)c1nccn1C=C | 0.15% (inactive) | 13.2% (inactive) | -2.8% (inactive) | 93.8% (inactive) | 90.2% (inactive) | 1.75% (inactive) | 5.43% (inactive)
Cc1nc2cc(C(F)(F)F)ccc2n1C1CCN(Cc2nnnn2Cc2cccs2)CC1 | -11.3% (inactive) | -18.3% (inactive) | -6.21% (inactive) | 76.1% (inactive) | 67.6% (inactive) | 1.01% (inactive) | -0.01% (inactive)
CC1(C)CN=C(Nc2ccc(F)c(F)c2)S1 | -7.04% (inactive) | -4.74% (inactive) | 0.98% (inactive) | 111% (inactive) | 101% (inactive) | 0.8% (inactive) | 6.13% (inactive)
COc1ccc2nc(NC(=O)CCc3nc(C4=CCN(C)CC4)no3)sc2c1 | -7.66% (inactive) | 2.61% (inactive) | -2.1% (inactive) | 79.2% (inactive) | 91.7% (inactive) | 2.04% (inactive) | 5.11% (inactive)
O=C(CN1CCOCC1)c1ccc2cc[nH]c2c1 | -10.7% (inactive) | -1.26% (inactive) | 0.03% (inactive) | 105% (inactive) | 108% (inactive) | 0.035% (inactive) | 1.57% (inactive)
Cc1cccnc1-n1c(-c2ccco2)nc2ccccc2c1=O | -5.46% (inactive) | -8.26% (inactive) | -0.56% (inactive) | 100% (inactive) | 101% (inactive) | 0.59% (inactive) | -0.22% (inactive)
COP(=S)(OC)SCN1C(=O)c2ccccc2C1=O | 14% (inactive) | 26.2% (inactive) | -4.23% (inactive) | 94.2% (inactive) | 84.9% (inactive) | 1.48% (inactive) | 3.76% (inactive)
O=C(CN1CC(c2ccccc2)CC1=O)NCc1ccc(F)cc1 (centres undefined) | -10.3% (inactive) | 12.3% (inactive) | 0.06% (inactive) | 103% (inactive) | 103% (inactive) | 2.63% (inactive) | -0.21% (inactive)
